According to ChEMBL document CHEMBL3271970, “Radiopharmaceuticals. 16. Halogenated dopamine analogs. Synthesis and radiolabeling of 6-iododopamine and tissue distribution studies in animals” (J Med Chem, 1976):

Assays:
Liver [1] = experiment: Biodistribution in liver of mongrel dog assessed per organ at 1.29 x 10^-6 mol, iv measured after 2 hrs; type: ADME, organism-based, Canis lupus familiaris; conditions: in vivo
In short: (§1)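 Radioiodinated ([123I] or [131I]) 6-iododopamine in water or saline, used within 30 min of preparation. Given iv at 1.29 × 10^-6 mol/dog; one dog per time point, killed at 2 or 24 h. Large organs counted as three samples and averaged; adrenals and thyroid taken intact and counted. Expressed as % dose/organ.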

Mus musculus [2] = experiment: Biodistribution in adrenal gland of mouse assessed per organ at 8 to 11 x 10^-8 mol, iv measured after 240 mins; type: ADME, organism-based; conditions: in vivo, 4 h
In short: (§2)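 [131I]- or [123I]-6-iododopamine in water or saline, used within 30 min of preparation. Injected iv at 8-11 × 10^-8 mol/mouse. Mice killed by ether overdose at 5-240 min; 3-10 mice per time point. Tissue radioactivity expressed as % dose/organ ± SD.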

[3] = Biodistribution in thyroid gland of mongrel dog assessed per organ at 1.29 x 10^-6 mol, iv measured after 2 hrs; type: ADME, organism-based, Canis lupus familiaris; conditions: in vivo
In short: (§3)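 Radioiodine-labelled tracer given at 1.29 × 10^-6 mol/dog. One dog per time point, killed at 2 or 24 h. Thyroids and other small organs were taken intact and counted. Large organs were sampled three times and averaged. Result given as % dose/organ.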

Mus musculus [4] = experiment: Biodistribution in thyroid gland of mouse assessed per organ at 8 to 11 x 10^-8 mol, iv measured after 5 mins; type: ADME, organism-based; conditions: in vivo
In short: (§4)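 Tracer labelled with either 123I or 131I, in water or saline, used within 30 min of preparation. Mice dosed iv at 8-11 × 10^-8 mol/mouse and killed by ether overdose. Organs counted as % dose/organ ± SD, n = 3-10 mice per time point.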

Liver [5] = experiment: Biodistribution in liver of mouse assessed per organ at 8 to 11 x 10^-8 mol, iv measured after 30 mins; type: ADME, organism-based; conditions: in vivo, 0.5 h; in short: as §2
[6] = Biodistribution in kidney of mongrel dog assessed per organ at 1.29 x 10^-6 mol, iv measured after 2 hrs; type: ADME, organism-based, Canis lupus familiaris; conditions: in vivo; in short: as §1
Liver [7] = experiment: Biodistribution in liver of mouse assessed per organ at 8 to 11 x 10^-8 mol, iv measured after 15 mins; type: ADME, organism-based; conditions: in vivo, 0.25 h; in short: as §2
Liver [8] = experiment: Biodistribution in liver of mouse assessed per organ at 8 to 11 x 10^-8 mol, iv measured after 5 mins; type: ADME, organism-based; conditions: in vivo; in short: as §2
Liver [9] = experiment: Biodistribution in liver of mouse assessed per organ at 8 to 11 x 10^-8 mol, iv measured after 120 mins; type: ADME, organism-based; conditions: in vivo, 2 h; in short: as §2
Mus musculus [10] = experiment: Biodistribution in thyroid gland of mouse assessed per organ at 8 to 11 x 10^-8 mol, iv measured after 15 mins; type: ADME, organism-based; conditions: in vivo, 0.25 h; in short: as §4
[11] = Biodistribution in adrenal medulla of mongrel dog assessed per organ at 1.29 x 10^-6 mol, iv measured after 24 hrs; type: ADME, organism-based, Canis lupus familiaris; conditions: in vivo; in short: as §1
Liver [12] = experiment: Biodistribution in liver of mouse assessed per organ at 8 to 11 x 10^-8 mol, iv measured after 240 mins; type: ADME, organism-based; conditions: in vivo, 4 h; in short: as §2
Mus musculus [13] = experiment: Biodistribution in thyroid gland of mouse assessed per organ at 8 to 11 x 10^-8 mol, iv measured after 60 mins; type: ADME, organism-based; conditions: in vivo, 1 h; in short: as §4
Mus musculus [14] = experiment: Biodistribution in adrenal gland of mouse assessed per organ at 8 to 11 x 10^-8 mol, iv measured after 5 mins; type: ADME, organism-based; conditions: in vivo; in short: as §2
Kidney [15] = experiment: Biodistribution in kidney of mouse assessed per organ at 8 to 11 x 10^-8 mol, iv measured after 240 mins; type: ADME, organism-based; conditions: in vivo, 4 h; in short: as §2
Liver [16] = experiment: Biodistribution in liver of mouse assessed per organ at 8 to 11 x 10^-8 mol, iv measured after 60 mins; type: ADME, organism-based; conditions: in vivo, 1 h; in short: as §2
[17] = Biodistribution in thyroid gland of mongrel dog assessed per organ at 1.29 x 10^-6 mol, iv measured after 24 hrs; type: ADME, organism-based, Canis lupus familiaris; conditions: in vivo; in short: as §3
Kidney [18] = experiment: Biodistribution in kidney of mouse assessed per organ at 8 to 11 x 10^-8 mol, iv measured after 15 mins; type: ADME, organism-based; conditions: in vivo, 0.25 h; in short: as §2
Kidney [19] = experiment: Biodistribution in kidney of mouse assessed per organ at 8 to 11 x 10^-8 mol, iv measured after 5 mins; type: ADME, organism-based; conditions: in vivo; in short: as §2
Mus musculus [20] = experiment: Biodistribution in adrenal gland of mouse assessed per organ at 8 to 11 x 10^-8 mol, iv measured after 30 mins; type: ADME, organism-based; conditions: in vivo, 0.5 h; in short: as §2
Mus musculus [21] = experiment: Biodistribution in thyroid gland of mouse assessed per organ at 8 to 11 x 10^-8 mol, iv measured after 240 mins; type: ADME, organism-based; conditions: in vivo, 4 h; in short: as §4
Mus musculus [22] = experiment: Biodistribution in adrenal gland of mouse assessed per organ at 8 to 11 x 10^-8 mol, iv measured after 60 mins; type: ADME, organism-based; conditions: in vivo, 1 h; in short: as §2
Mus musculus [23] = experiment: Biodistribution in adrenal gland of mouse assessed per organ at 8 to 11 x 10^-8 mol, iv measured after 120 mins; type: ADME, organism-based; conditions: in vivo, 2 h; in short: as §2
Mus musculus [24] = experiment: Biodistribution in thyroid gland of mouse assessed per organ at 8 to 11 x 10^-8 mol, iv measured after 120 mins; type: ADME, organism-based; conditions: in vivo, 2 h; in short: as §4
[25] = Biodistribution in adrenal cortex of mongrel dog assessed per organ at 1.29 x 10^-6 mol, iv measured after 2 hrs; type: ADME, organism-based, Canis lupus familiaris; conditions: in vivo; in short: as §1
[26] = Biodistribution in adrenal medulla of mongrel dog assessed per organ at 1.29 x 10^-6 mol, iv measured after 2 hrs; type: ADME, organism-based, Canis lupus familiaris; conditions: in vivo; in short: as §1
Mus musculus [27] = experiment: Biodistribution in adrenal gland of mouse assessed per organ at 8 to 11 x 10^-8 mol, iv measured after 15 mins; type: ADME, organism-based; conditions: in vivo, 0.25 h; in short: as §2
Mus musculus [28] = experiment: Biodistribution in thyroid gland of mouse assessed per organ at 8 to 11 x 10^-8 mol, iv measured after 30 mins; type: ADME, organism-based; conditions: in vivo, 0.5 h; in short: as §4
[29] = Biodistribution in adrenal cortex of mongrel dog assessed per organ at 1.29 x 10^-6 mol, iv measured after 24 hrs; type: ADME, organism-based, Canis lupus familiaris; conditions: in vivo; in short: as §1
Kidney [30] = experiment: Biodistribution in kidney of mouse assessed per organ at 8 to 11 x 10^-8 mol, iv measured after 30 mins; type: ADME, organism-based; conditions: in vivo, 0.5 h; in short: as §2
Kidney [31] = experiment: Biodistribution in kidney of mouse assessed per organ at 8 to 11 x 10^-8 mol, iv measured after 60 mins; type: ADME, organism-based; conditions: in vivo, 1 h; in short: as §2
[32] = Biodistribution in kidney of mongrel dog assessed per organ at 1.29 x 10^-6 mol, iv measured after 24 hrs; type: ADME, organism-based, Canis lupus familiaris; conditions: in vivo; in short: as §1
Liver [33] = experiment: Biodistribution in liver of mongrel dog assessed per organ at 1.29 x 10^-6 mol, iv measured after 24 hrs; type: ADME, organism-based, Canis lupus familiaris; conditions: in vivo; in short: as §1
Kidney [34] = experiment: Biodistribution in kidney of mouse assessed per organ at 8 to 11 x 10^-8 mol, iv measured after 120 mins; type: ADME, organism-based; conditions: in vivo, 2 h; in short: as §2

Structure (SMILES): Br.NCCc1cc(O)c(O)cc1[123I]
- Drug uptake (Liver [1]): 2.24 %ID
- Drug uptake (Mus musculus [2]): 0.012 %ID
- Drug uptake [3]: 0.026 %ID
- Drug uptake (Mus musculus [4]): 0.094 %ID
- Drug uptake (Liver [5]): 2.4 %ID
- Drug uptake [6]: 0.77 %ID
- Drug uptake (Liver [7]): 3.64 %ID
- Drug uptake (Liver [8]): 7.1 %ID
- Drug uptake (Liver [9]): 0.84 %ID
- Drug uptake (Mus musculus [10]): 0.067 %ID
- Drug uptake [11]: 0.0021 %ID
- Drug uptake (Liver [12]): 0.94 %ID
- Drug uptake (Mus musculus [13]): 0.066 %ID
- Drug uptake (Mus musculus [14]): 0.03 %ID
- Drug uptake (Kidney [15]): 0.79 %ID
- Drug uptake (Liver [16]): 1.04 %ID
- Drug uptake [17]: 0.48 %ID
- Drug uptake (Kidney [18]): 3.44 %ID
- Drug uptake (Kidney [19]): 8.03 %ID
- Drug uptake (Mus musculus [20]): 0.014 %ID
- Drug uptake (Mus musculus [21]): 0.158 %ID
- Drug uptake (Mus musculus [22]): 0.0087 %ID
- Drug uptake (Mus musculus [23]): 0.02 %ID
- Drug uptake (Mus musculus [24]): 0.176 %ID
- Drug uptake [25]: 0.0092 %ID
- Drug uptake [26]: 0.0062 %ID
- Drug uptake (Mus musculus [27]): 0.015 %ID
- Drug uptake (Mus musculus [28]): 0.084 %ID
- Drug uptake [29]: 0.0104 %ID
- Drug uptake (Kidney [30]): 1.69 %ID
- Drug uptake (Kidney [31]): 1 %ID
- Drug uptake [32]: 0.075 %ID
- Drug uptake (Liver [33]): 0.48 %ID
- Drug uptake (Kidney [34]): 0.78 %ID
